Source: ChEMBL document CHEMBL3217651, “A furoxan-amodiaquine hybrid as a potential therapeutic for three parasitic diseases()” (Medchemcomm, 2012)
The source made the active and inactive calls. No cut-off for these calls is given here.

Tests used:
Schistosoma mansoni [1] = test: Antischistosomiasis activity against Schistosoma mansoni assessed as worm mobility and survival at 10 uM by stereomicroscopic analysis; assay type: functional, organism-based
Procedure, shortened: (§1)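 Adult worms perfused with RPMI 1640 from female Swiss-Webster mice 7 weeks after cercarial infection. They were washed and held at 15–20 per well in cRPMI (25 mM HEPES, penicillin/streptomycin, 10% FBS) overnight at 37 °C, 5% CO2. Compound from 10 mM DMSO stock was tested at 50, 10, 5 and 1 μM against DMSO-only wells. Media plus compound were renewed every 48 h; motility and survival scored by stereomicroscope, 10 s per worm.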

Schistosoma mansoni [2] = test: Antischistosomiasis activity against Schistosoma mansoni at 5 nM to 50 uM by thioredoxin glutathione reductase biochemical assay; assay type: functional
Procedure, shortened: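 S. mansoni TGR (20 nM) preincubated 10 min at room temperature with 100 μM NADPH and compound (50 μM to 5 nM, eight levels) in 0.1 M potassium phosphate pH 7.4, 10 mM EDTA. Then 3 mM DTNB was added and A412 followed over the first 3 min. Residual activity was expressed relative to DMSO controls, in triplicate, and IC50 derived.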

Plasmodium falciparum [3] = test: Antimalarial activity against chloroquine-sensitive Plasmodium falciparum 3D7 infected in human erythrocytes after 72 hrs by SYBR Green I staining; conditions: 3D7, 72 h
Plasmodium falciparum [4] = test: Antimalarial activity against chloroquine-sensitive Plasmodium falciparum 3D7 infected in human erythrocytes after 96 hrs by luciferase based delayed death assay; assay type: functional, organism-based; conditions: 3D7, 96 h
Procedure, shortened: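 Delayed-death format of the 3D7 erythrocyte proliferation assay: parasites incubated 96 hours with compound so that activity against progeny is detected, with luciferase as the viability reporter; IC50 taken from this read-out.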

Schistosoma mansoni [5] = test: Antischistosomiasis activity against Schistosoma mansoni assessed as worm mobility and survival at 50 uM after 24 hrs by stereomicroscopic analysis; assay type: functional, organism-based; procedure, shortened: as §1
Ancylostoma ceylanicum [6] = test: Nematicidal activity against Ancylostoma ceylanicum assessed as live/dead worms at 100 uM up to 120 hrs by adult worm killing assay; assay type: functional, organism-based
Procedure, shortened: (§2)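 Adult A. ceylanicum taken from small intestine of infected Syrian hamsters, cultured in RPMI 1640 with 50% FCS, penicillin/streptomycin, Fungizone. Ten worms per well, 2 wells per treatment, with 100 μM compound; DMSO and 100 μM albendazole controls. Wells scored by light microscopy every 24 h for percent live/dead, death meaning complete loss of motility, across 120 h.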

Ancylostoma ceylanicum [7] = test: Nematicidal activity against Ancylostoma ceylanicum assessed as live/dead worms at 100 uM after 72 hrs by adult worm killing assay; assay type: functional, organism-based; procedure, shortened: as §2
Plasmodium falciparum [8] = test: Ratio of IC50 for chloroquine-sensitive Plasmodium falciparum 3D7 by luciferase based delayed death assay to IC50 for chloroquine-sensitive Plasmodium falciparum 3D7 by SYBR Green I staining; assay type: functional
Procedure, shortened: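 P. falciparum 3D7 in human erythrocytes (0.3% parasitemia, 2.5% hematocrit final), seven fivefold dilutions from 5.7 or 29 μM. Standard format: 72 h at 37 °C, 5% CO2, then saponin/Triton lysis with SYBR Green I overnight in the dark, fluorescence 485/535 nm. Delayed-death format: 96 h, luciferase viability read-out. The line is the ratio of the delayed-death IC50 to the SYBR IC50.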

Structure (SMILES)	Activity (Schistosoma mansoni [2])	Activity (Schistosoma mansoni [1])	IC50 (Plasmodium falciparum [3]) [nM]	IC50 (Plasmodium falciparum [4]) [nM]	Activity (Schistosoma mansoni [5])	Activity (Ancylostoma ceylanicum [6])	Activity (Ancylostoma ceylanicum [7])	Ratio IC50 (Plasmodium falciparum [8])
CCN(CC)Cc1cc(Nc2ccnc3cc(Cl)ccc23)ccc1O			15	> 10000				
CC(C)(C)N(Cc1cc(Nc2ccnc3cc(Cl)ccc23)cc(-c2no[n+]([O-])c2C#N)c1)N=O			113	> 15000				
CC(C)(C)NCc1cc(Br)cc(Nc2ccnc3cc(Cl)ccc23)c1			7	65				
CC(C)(C)N(Cc1cc(Nc2ccnc3cc(Cl)ccc23)cc(-c2no[n+]([O-])c2/C=N/O)c1)N=O			24	1070				50
C[C@@H]1CC[C@H]2[C@@H](C)C(=O)O[C@@H]3O[C@@]4(C)CC[C@@H]1[C@]32OO4 [ARTEMISININ]			11	12				

Continued, in another order:

Activity (Schistosoma mansoni [2])	Structure (SMILES)	Activity (Schistosoma mansoni [1])	IC50 (Plasmodium falciparum [3]) [nM]	IC50 (Plasmodium falciparum [4]) [nM]	Activity (Schistosoma mansoni [5])	Activity (Ancylostoma ceylanicum [6])	Activity (Ancylostoma ceylanicum [7])	Ratio IC50 (Plasmodium falciparum [8])
Active	N#Cc1c(-c2ccccc2)no[n+]1[O-] [FUROXAN]	Active						
Active	CC(C)(C)NCc1cc(Nc2ccnc3cc(Cl)ccc23)cc(-c2no[n+]([O-])c2C#N)c1	inactive	40	630	Active	Active	Active	
